This note sets out measurements from ChEMBL document CHEMBL5236552, “Discovery of Soticlestat, a Potent and Selective Inhibitor for Cholesterol 24-Hydroxylase (CH24H)” (J Med Chem, 2021).

CYP3A4, sequence (P08684 whole entry): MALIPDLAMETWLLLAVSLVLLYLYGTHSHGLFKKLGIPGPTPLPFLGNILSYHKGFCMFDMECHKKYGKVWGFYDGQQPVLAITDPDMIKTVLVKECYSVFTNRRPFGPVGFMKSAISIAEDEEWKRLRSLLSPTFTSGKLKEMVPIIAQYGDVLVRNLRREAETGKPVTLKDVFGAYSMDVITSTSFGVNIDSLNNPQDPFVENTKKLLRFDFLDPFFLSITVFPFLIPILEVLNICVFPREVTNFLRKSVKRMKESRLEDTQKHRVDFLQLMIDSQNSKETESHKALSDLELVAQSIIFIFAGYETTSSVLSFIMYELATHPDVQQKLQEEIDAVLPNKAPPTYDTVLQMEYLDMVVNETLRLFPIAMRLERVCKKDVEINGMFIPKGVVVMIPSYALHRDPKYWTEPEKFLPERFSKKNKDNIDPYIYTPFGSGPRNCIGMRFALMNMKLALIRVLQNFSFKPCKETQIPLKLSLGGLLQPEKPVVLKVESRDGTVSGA

The target of the first series is Cholesterol 24-hydroxylase (Homo sapiens, UniProt Q9Y6A2). Put plainly: Inhibition of full length N-terminal his6-tagged human CH24H (28 to 494 residues) expressed in Escherichia coli DH5alpha using [14C] cholesterol as substrate preincubated for 15 mins followed by substrate addition and measured after 5 min in presence of beta-NADPH.
Cholesterol 24-hydroxylase, sequence (Q9Y6A2 whole entry, the tested form may be a part): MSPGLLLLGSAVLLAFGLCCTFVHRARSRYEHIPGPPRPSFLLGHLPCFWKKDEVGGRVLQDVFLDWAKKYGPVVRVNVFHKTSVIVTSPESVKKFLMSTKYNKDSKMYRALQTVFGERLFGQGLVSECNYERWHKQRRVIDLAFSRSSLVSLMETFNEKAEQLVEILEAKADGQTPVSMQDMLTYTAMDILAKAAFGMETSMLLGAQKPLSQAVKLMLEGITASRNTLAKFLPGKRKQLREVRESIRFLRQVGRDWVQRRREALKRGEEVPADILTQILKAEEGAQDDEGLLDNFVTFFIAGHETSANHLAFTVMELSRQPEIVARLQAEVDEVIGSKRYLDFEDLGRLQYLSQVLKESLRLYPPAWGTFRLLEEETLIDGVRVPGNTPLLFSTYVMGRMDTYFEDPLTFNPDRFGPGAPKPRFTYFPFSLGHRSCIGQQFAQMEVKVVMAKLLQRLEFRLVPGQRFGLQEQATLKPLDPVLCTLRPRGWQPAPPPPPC
Conditions: not given
On to `O=C(c1ccncc1)N1N=C(c2ccccc2)CC1(O)C(F)(F)F` (stereo not given), for which the half-inhibitory concentration (IC50) came to 350 nM. Regarding `Cc1ccc(-c2ccncc2)c(C(=O)N2CCN(Cc3ccccc3)C(=O)C2)c1`, the half-maximal inhibitory concentration (IC50) was 89 nM.

On to `Cc1ccc(-c2ccnc(C)c2)c(C(=O)N2CCC(O)(Cc3ccccc3)CC2)c1`, for which the IC50 is more than 10000 nM. Regarding `O=C(c1cccnc1-c1ccncn1)N1CCC(O)(Cc2ccccc2)CC1`, the IC50 was determined as 19 nM. As to `Cc1cccc(-c2ccncc2)c1C(=O)N1CCC(O)(Cc2ccccc2)CC1`, the IC50 was 7.8 nM. The same measure, in the same setting: under `O=C(c1ccccc1-c1ccncc1)N1CCC(O)(Cc2ccccc2)CC1` stands 7.9 nM; under `O=C(c1ccccc1-c1ccncn1)N1CCC(O)(Cc2ccccn2)CC1`, 36 nM; under `C[C@@H](c1ncncc1F)[C@](O)(Cn1cncn1)c1ccc(F)cc1F` [VORICONAZOLE], more than 10000 nM.

Consider `Cc1ccc(-c2ccncc2)c(C(=O)N2CCC(Cc3ccccc3)CC2)c1`, for which the IC50 is 110 nM. As to `Cc1ccc(C(=O)N2CCC(O)(Cc3ccccc3)CC2)c(-c2ccncc2)c1`, the half-inhibitory concentration (IC50) was determined as 4.4 nM. The same measure, in the same setting: to `Cc1ccc(-c2ccncc2)c(C(=O)N2CCC(O)(Cc3ccccc3)CC2)c1` belongs 2.7 nM. `Cc1ccc(-c2ccncc2F)c(C(=O)N2CCC(O)(Cc3ccccc3)CC2)c1`: the IC50 worked out at 17 nM. As for `Cc1ccc(-c2ccncc2)c(C(=O)N2CCN(C(=O)c3ccccc3)CC2)c1`, the IC50 was more than 10000 nM.

Regarding `O=C(c1ccccc1-c1ccncc1)N1CCC(O)(Cc2ccccn2)CC1`, the half-inhibitory concentration (IC50) worked out at 21 nM. Still for that read-out and setting: to `O=C(c1cc(F)ccc1-c1ccncc1)N1CCC(O)(Cc2ccccc2)CC1` belongs 6.1 nM; to `O=C(c1cccnc1-c1ccncc1)N1CCC(O)(Cc2ccccn2)CC1`, 100 nM. `COC(=O)c1cc(C)ccc1-c1ccncc1`: the 50% inhibitory concentration (IC50) came out at 1900 nM. Still for that read-out and setting: under `COC1(Cc2ccccc2)CCN(C(=O)c2cc(C)ccc2-c2ccncc2)CC1` stands 74 nM; under `CCC1(O)CCN(C(=O)c2cc(C)ccc2-c2ccncc2)CC1`, 540 nM; under `Cc1ccc(-c2ccncc2)c(C(=O)N2CCN(Cc3ccccc3)CC2)c1`, 93 nM.

In the case of `Cc1cccc(C(=O)N2CCC(O)(Cc3ccccc3)CC2)c1-c1ccncc1`, the IC50 turned out to be 130 nM. For `Cc1ccc(-c2ccncc2C)c(C(=O)N2CCC(O)(Cc3ccccc3)CC2)c1`, the IC50 worked out at 4.9 nM. On the same count and under the same terms, under `Cc1ccc(-c2ccncc2)c(C(=O)N2CCC(Cc3ccccc3)C(O)C2)c1` (racemic) stands 16 nM. Consider `O=C(c1cc(Cl)ccc1-c1ccncc1)N1CCC(O)(Cc2ccccc2)CC1`, for which the concentration for half-maximal inhibition (IC50) came out at 2.4 nM. As to `Cc1ccc(-c2ccncc2)c(C(=O)N2CCC(O)CC2)c1`, the IC50 was 7700 nM. In the case of `COc1ccc(-c2ccncc2)c(C(=O)N2CCC(O)(Cc3ccccc3)CC2)c1`, the IC50 turned out to be 4.7 nM.

Consider `Cc1ccccc1C1=NN(C(=O)c2ccncc2)C(C)(C)C1`, for which the IC50 stood at 60 nM. Turning to `O=C(c1ccccc1-c1ccncn1)N1CCC(O)(Cc2ccccc2)CC1`, the IC50 worked out at 4.3 nM. Consider `Cc1ccc(-c2ccncc2)c(C(=O)N2CCC(O)(c3ccccc3)CC2)c1`, for which the concentration for half-maximal inhibition (IC50) was found to be 1200 nM.

Tested on in another series: not listed separately
Put plainly: Metabolic stability in human liver microsome assessed as clearance at 1 uM incubated for 15 to 30 mins in presence of NADPH by LC-MS/MS analysis. Type of series: ADME. As to conditions: liver microsomes, time 15-30 min, read-out: CLH. Put shortly:
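Human liver microsomes (0.2 mg protein/mL) were mixed with compound (1 µM) in phosphate buffer (pH 7.4) and started with an NADPH-generating system. Incubated at 37 °C for 15 and 30 min, with zero-time samples as controls, then stopped with acetonitrile. Remaining compound in the supernatant was measured by LC/MS/MS.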
In the case of `O=C(c1cccnc1-c1ccncn1)N1CCC(O)(Cc2ccccc2)CC1`, the microsomal CLint at 1 µM amounted to 17 µL/min/mg. As for `O=C(c1ccccc1-c1ccncc1)N1CCC(O)(Cc2ccccc2)CC1`, the microsomal CLint at 1 µM was 120 µL/min/mg. With `O=C(c1ccccc1-c1ccncn1)N1CCC(O)(Cc2ccccn2)CC1`, the microsomal CLint at 1 µM stood at 9 µL/min/mg. As for `O=C(c1ccccc1-c1ccncc1)N1CCC(O)(Cc2ccccn2)CC1`, the microsomal CLint at 1 µM turned out to be 22 µL/min/mg. On the same count and under the same terms, under `O=C(c1ccccc1-c1ccncn1)N1CCC(O)(Cc2ccccc2)CC1` stands 70 µL/min/mg.

Another series addresses CYP3A4 (Homo sapiens, UniProt P08684). Description: Inhibition of CYP3A4 (unknown origin) at 10 uM using testosterone as substrate incubated for 60 mins by LC-MS/MS analysis relative to control. In kind it is ADME. As to conditions: probe testosterone. Put shortly: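 CYP3A4-expressing microsomes in 50 mmol/L phosphate buffer (pH 7.4) with an NADPH-generating system (MgCl2, β-NADP+, glucose-6-phosphate, G6P dehydrogenase). Testosterone was the substrate and test compound was 10 µmol/L, with final solvent at 0.5%. Incubated 60 min, stopped with acetonitrile, and 6β-hydroxytestosterone read by LC/MS/MS. Run in triplicate; reported as % activity remaining versus an inhibitor-free control.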
Compound `Cc1ccc(-c2ccnc(C)c2)c(C(=O)N2CCC(O)(Cc3ccccc3)CC2)c1` showed an inhibition at 1 h, 10 µM of 60%.

In the case of `O=C(c1cccnc1-c1ccncn1)N1CCC(O)(Cc2ccccc2)CC1`, the inhibition at 1 h, 10 µM amounted to 13%. As for `Cc1cccc(-c2ccncc2)c1C(=O)N1CCC(O)(Cc2ccccc2)CC1`, the inhibition at 1 h, 10 µM was determined as 71%. On the same count and under the same terms, under `O=C(c1ccccc1-c1ccncc1)N1CCC(O)(Cc2ccccc2)CC1` stands 45%. On the same count and under the same terms, under `O=C(c1ccccc1-c1ccncn1)N1CCC(O)(Cc2ccccn2)CC1` stands 8.8%. `Cc1ccc(C(=O)N2CCC(O)(Cc3ccccc3)CC2)c(-c2ccncc2)c1` gave an inhibition at 1 h, 10 µM of 65%.

`Cc1ccc(-c2ccncc2)c(C(=O)N2CCC(O)(Cc3ccccc3)CC2)c1` displayed an inhibition at 1 h, 10 µM of 67%. The same measure, in the same setting: under `Cc1ccc(-c2ccncc2F)c(C(=O)N2CCC(O)(Cc3ccccc3)CC2)c1` stands 77%; under `O=C(c1ccccc1-c1ccncc1)N1CCC(O)(Cc2ccccn2)CC1`, 18%. Turning to `O=C(c1cc(F)ccc1-c1ccncc1)N1CCC(O)(Cc2ccccc2)CC1`, the inhibition at 1 h, 10 µM was determined as 55%. `O=C(c1cccnc1-c1ccncc1)N1CCC(O)(Cc2ccccn2)CC1` registered an inhibition at 1 h, 10 µM of 5.3%. In the case of `Cc1cccc(C(=O)N2CCC(O)(Cc3ccccc3)CC2)c1-c1ccncc1`, the inhibition at 1 h, 10 µM turned out to be 77%. As to `Cc1ccc(-c2ccncc2C)c(C(=O)N2CCC(O)(Cc3ccccc3)CC2)c1`, the inhibition at 1 h, 10 µM was 91%. On the same count and under the same terms, under `O=C(c1cc(Cl)ccc1-c1ccncc1)N1CCC(O)(Cc2ccccc2)CC1` stands 75%; under `COc1ccc(-c2ccncc2)c(C(=O)N2CCC(O)(Cc3ccccc3)CC2)c1`, 67%; under `O=C(c1ccccc1-c1ccncn1)N1CCC(O)(Cc2ccccc2)CC1`, 17%.

By IC50 is commonly meant the concentration needed to halve the response being measured. By inhibition is commonly meant how much of the control response was suppressed. Low values mean a response near the control, high ones a response far below the control.
